# According to ChEMBL document CHEMBL4024789, “Neutral Porphyrin Derivative Exerts Anticancer Activity by Targeting Cellular Topoisomerase I (Top1) and Promotes Apoptotic Cell Death without Stabilizing Top1-DNA Cleavage Complexes” (J Med Chem, 2018):
# Calls of active or inactive are those of the source. The calls are words filed in the database; no cut-off is given here.
# Key:
# MCF7 [1] = assay: Induction of DNA strand breaks in human MCF7 cells at 10 to 20 uM after 12 hrs by alkaline comet assay relative to control; type: functional
# How it was run: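 MCF7 cells exposed 12 h; some pretreated with NAC (10 mM) for 30 min first. Alkaline comet assay; mean comet tail scored over 20–25 cells (average ± SEM).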
# HeLa = assay: Cytotoxicity against human HeLa cells assessed as reduction in cell viability by MTT assay; type: functional, cell-based
# How it was run: (§1)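 Survival of each cell line measured across a range of compound concentrations. Percent inhibition of viability at each concentration calculated against untreated control and IC50 estimated. MEFs were TDP1+/+ and TDP1–/– primary cells. Mean ± SD of at least three experiments in duplicate.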
# [2] = target: T1, DNA topoisomerase 1 (Homo sapiens) (UniProt P11387); assay: Inhibition of recombinant human topoisomerase-1 expressed in baculovirus infected sf9 cells at 1 uM using supercoiled pBS SK(+) DNA as substrate after 15 mins by ethidium bromide staining based agarose gel electrophoresis method relative to control
# T1 sequence (whole entry): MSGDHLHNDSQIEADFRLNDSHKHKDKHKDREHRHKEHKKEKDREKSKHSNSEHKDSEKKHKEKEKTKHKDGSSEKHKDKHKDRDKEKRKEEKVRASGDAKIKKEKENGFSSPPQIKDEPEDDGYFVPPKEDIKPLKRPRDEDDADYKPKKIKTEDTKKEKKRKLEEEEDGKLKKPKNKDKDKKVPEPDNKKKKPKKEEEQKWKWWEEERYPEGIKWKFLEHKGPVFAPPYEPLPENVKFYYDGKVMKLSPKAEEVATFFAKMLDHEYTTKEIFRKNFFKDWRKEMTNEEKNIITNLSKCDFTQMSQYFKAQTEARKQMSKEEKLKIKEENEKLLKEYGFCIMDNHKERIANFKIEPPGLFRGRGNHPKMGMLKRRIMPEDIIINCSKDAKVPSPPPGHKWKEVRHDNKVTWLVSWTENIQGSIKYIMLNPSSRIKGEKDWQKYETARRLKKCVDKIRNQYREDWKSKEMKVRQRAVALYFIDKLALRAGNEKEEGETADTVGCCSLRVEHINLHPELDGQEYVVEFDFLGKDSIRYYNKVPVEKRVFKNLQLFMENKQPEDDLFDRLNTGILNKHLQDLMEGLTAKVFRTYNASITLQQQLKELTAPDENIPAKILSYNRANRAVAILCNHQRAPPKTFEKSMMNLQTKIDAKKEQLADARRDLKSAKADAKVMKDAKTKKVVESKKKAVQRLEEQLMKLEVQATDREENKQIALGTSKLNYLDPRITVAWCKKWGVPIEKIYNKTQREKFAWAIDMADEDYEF
# How it was run: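 Relaxation assay: 90 fmol supercoiled pBS (SK+) DNA with 30 fmol recombinant Top1 (Sf-9/baculovirus). Compound either preincubated with Top1 for 5 min before DNA addition, or added simultaneously with DNA; then 37 °C for 15 min. Vehicle 2% DMSO. Read on 1% agarose gel. EC50 from mean ± SD of three experiments.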
# MCF7 [3] = assay: Cytotoxicity against human MCF7 cells assessed as reduction in cell viability by MTT assay; type: functional, cell-based; how it was run: as §1
# MCF7 [4] = assay: Cytotoxicity against human MCF7 cells transfected with control SiRNA assessed as reduction in cell viability by MTT assay; type: functional, cell-based
# How it was run: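 MCF7 cells transfected with Top1 or control siRNA for 72 h; knockdown confirmed by Western blot with actin as loading control. Percent survival then plotted against compound concentration.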
# Bacteria = assay: Induction of relaxed pBluescript SK(+) DNA intercalation (unknown origin) assessed as negative supercoiling at 50 to 300 uM after 15 mins by agarose gel electrophoresis method
# How it was run: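 Top1 unwinding assay: relaxed DNA made by reacting excess Top1 with supercoiled pBS (SK+) plasmid (50 fmol), then incubated with compound at 50, 100 or 300 μM; m-AMSA and etoposide as reference intercalator/non-intercalator. Topoisomers resolved on agarose gel.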
# MCF7 [5] = assay: Induction of ROS accumulation in human MCF7 cells at 10 uM by CM-H2DCFDA dye based spectrofluorometric method; type: functional, cell-based; conditions: TDE = time-dependent effect
# How it was run: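 MCF7 cells treated with 10 μM for the indicated times, with 0.2% DMSO as vehicle control, or pretreated with NAC (10 mM) for 30 min. ROS read as DCF fluorescence from CM-H2DCFDA. Mean ± SD of three independent experiments.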
# [6] = target: T1, DNA topoisomerase 1 (Homo sapiens); assay: Inhibition of recombinant human EGFP-tagged topoisomerase-1- DNA cleavage complex formation at 20 uM after 10 mins by FRAP assay
# How it was run: (§2)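 FRAP in living MCF7 cells transiently expressing EGFP-human Top1, 37 °C chamber. Treatment was CPT 5 μM or compound 20 μM for 10 min, or CPT for 10 min then compound for 10 min. A subnuclear spot was bleached for 30 ms at 488 nm; curves normalized to the prebleach signal.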
# [7] = target: T1, DNA topoisomerase 1 (Homo sapiens); assay: Inhibition of CPT-induced recombinant human topoisomerase1-supercoiled pBS SK(+) DNA cleavage complex after 30 mins using topoisomerase1 expressed in baculovirus infected sf9 cells by ethidium bromide staining based agarose gel electrophoresis method
# How it was run: (§3)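 Plasmid cleavage assay: 50 fmol supercoiled pBS (SK+) with 100 fmol recombinant Top1 plus compound or CPT, or Top1 with CPT before compound addition, at 37 °C for 30 min. Nicked (form II) and supercoiled (form I) DNA resolved by gel.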
# MEF = assay: Cytotoxicity against TDP1-/- MEF assessed as reduction in cell viability by MTT assay; type: cell-based; conditions: Mus musculus; how it was run: as §1
# [8] = target: T1, DNA topoisomerase 1 (Homo sapiens); assay: Reversible inhibition of recombinant human topoisomerase-1 expressed in baculovirus infected sf9 cells at 1 uM using supercoiled pBS SK(+) DNA as substrate preincubated for 5 mins followed by substrate addition and subsequent 40 fold compound dilution measured after 15 mins by ethidium bromide staining based agarose gel electrophoresis method
# How it was run: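 Recombinant Top1 (100 fmol) preincubated with 1 μM compound for 5 min at 37 °C in relaxation buffer. Mixture diluted 5-, 10-, 20- or 40-fold (final 0.2–0.025 μM), then 50 fmol pBS (SK+) DNA added and incubated 15 min at 37 °C. Three repeats performed.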
# [9] = target: T1, DNA topoisomerase 1 (Homo sapiens); assay: Inhibition of CPT-induced recombinant human EGFP-tagged topoisomerase-1- DNA cleavage complex formation assessed as restoration of Top1 mobility at 20 uM after 10 mins by FRAP assay; design: scale not given: the % may be the effect or the level left; how it was run: as §2
# [10] = target: T1, DNA topoisomerase 1 (Homo sapiens); assay: Inhibition of topoisomerase-1 in human MCF7 whole cell extracts at 0.25 to 5 uM using supercoiled pBS SK(+) DNA as substrate preincubated for 5 mins followed by substrate addition measured after 15 mins by ethidium bromide staining based agarose gel electrophoresis method
# How it was run: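 Ex vivo relaxation assay with MCF7 whole-cell lysate as the Top1 source and supercoiled pBS (SK+) DNA. Compound either preincubated with lysate for 5 min before DNA, or added simultaneously; then 37 °C for 15 min. CPT control at 5 μM. Read on agarose gel; mean ± SD, n=3.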
# [11] = target: T1, DNA topoisomerase 1 (Homo sapiens); assay: Inhibition of recombinant human topoisomerase-1 expressed in baculovirus infected sf9 cells assessed as reduction in cleavage complex formation with supercoiled pBS SK(+) DNA at 10 to 50 uM after 30 mins by ethidium bromide staining based agarose gel electrophoresis method; how it was run: as §3
compound,measurement,setting,value
CN(C)c1ccc(-c2c3nc(c(-c4ccc(N(C)C)cc4)c4ccc([nH]4)c(-c4ccc(C(=O)O)cc4)c4nc(c(-c5ccc(C(=O)O)cc5)c5ccc2[nH]5)C=C4)C=C3)cc1,fold change (FC),MCF7 [1],8
same,IC50,HeLa,4130 nM
same,inhibition,[2],35 to 40%
same,IC50,MCF7 [3],2170 nM
same,IC50,MCF7 [4],2240 nM
same,Activity,Bacteria,inactive
same,Activity,MCF7 [5],Tde
same,inhibition,[6],Active
same,inhibition,[7],Dose-dependent effect
same,IC50,MEF,> 10000 nM
same,inhibition,[8],Active
same,Activity,[9],12 to 15%
same,inhibition,[10],Active
same,inhibition,[11],Active
